# Measured values collected from several papers.
# Each line is one published result; the experiments were not run side by side.
Structure (SMILES),target or system,assay,setting,measurement,value
O=c1cc(CSc2ccc(N=Cc3ccccc3C(F)(F)F)cc2)occ1O,,"ABTS scavenging, absorbance",,IC50,39.8 µM
CCOc1ccc(Nc2c3c(nc4ccccc24)CCC3)cc1,Leishmania donovani,parasite growth,"8 µM, intracellular, amastigote",inhibition,69%
CC(C)C[C@H](NC(=O)[C@H](CCCCN)NC(=O)[C@H](CC(C)C)NC(=O)[C@H](Cc1ccccc1)NC(=O)[C@H](CC(C)C)NC(=O)[C@H](CCCCN)NC(=O)[C@H](CCCCN)NC(=O)[C@H](CC(C)C)NC(=O)[C@H](CC(C)C)NC(=O)[C@H](CCCCN)NC(=O)[C@@H](N)CCCNC(=N)N)C(=O)N[C@@H](CCCCN)C(=O)N[C@@H](CCCCN)C(N)=O,A549,"cell growth or viability, MTT",24 h,IC50,164 µM
c1ccc(Oc2ccc(Nc3c4c(nc5ccccc35)CCC4)cc2)cc1,Leishmania donovani,parasite growth,"33.33 µM, promastigote",inhibition,91%
CC[C@H](C)[C@H](NC(=O)[C@H](CCCNC(=N)N)NC(=O)[C@H](CCCNC(=N)N)NC(=O)[C@H](CCSC)NC(=O)[C@H](CCCNC(=N)N)NC(=O)[C@H](CCCNC(=N)N)NC(=O)[C@H](CCCNC(=N)N)NC(=O)[C@H](CC(C)C)NC(=O)[C@H](CCCNC(=N)N)NC(=O)CNC(=O)[C@H](Cc1c[nH]c2ccccc12)NC(=O)[C@@H](N)CCSC)C(=O)N[C@@H](CCCCN)C(N)=O,A549,"cell growth or viability, MTT",24 h,IC50,> 500 µM
O=c1cc(CSc2ccc(N=Cc3ccccc3)cc2)occ1O,,"ABTS scavenging, absorbance",,IC50,0.04 µM
O=C(Nc1ccc(Cl)cc1)Nc1cccc(-c2cn(Cc3ccc(Br)cc3)nn2)c1,A549,"cell growth or viability, CCK-8","50 µM, 72 h",viability,123%
O=c1cc(CSc2ccc(N=Cc3ccccc3F)cc2)occ1O,,"ABTS scavenging, absorbance",,IC50,0.03 µM
Cc1c(Cl)c(=O)oc2cc(OCCCC[Se]C#N)ccc12,A549,"cell growth or viability, SRB",,GI50,12 µM
CC[C@H](C)[C@H](NC(=O)[C@H](CCCCN)NC(=O)[C@H](CCCCN)NC(=O)[C@H](CCCCN)NC(=O)[C@H](CC(C)C)NC(=O)[C@H](CCCNC(=N)N)NC(=O)[C@H](CCCCN)NC(=O)[C@@H](N)CC(C)C)C(=O)N[C@@H](CCCCN)C(=O)N[C@@H](CCCCN)C(=O)N[C@@H](CC(C)C)C(=O)N[C@@H](CC(C)C)C(=O)N[C@@H](CCCCN)C(N)=O,A549,"cell growth or viability, MTT",24 h,IC50,164 µM
N#C[Se]CCCCOc1ccc2c(-c3ccccc3)cc(=O)oc2c1,A549,"cell growth or viability, SRB",,GI50,29 µM
N.N.[Cl][Pt][Cl],MEG-01,"cell growth or viability, ATP luminescence","10 µM, 72 h",inhibition,92%
